Measured values reported in ChEMBL document CHEMBL1138144 (J Med Chem, 2006).

Assays:
[1] = biological target: T1, Sodium-dependent dopamine transporter (Homo sapiens, UniProt Q01959); test: Displacement of [125I]RTI-55 from human DAT expressed in HEK293 cells; assay type: cell-based
Method in brief: (§1)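 Membranes from HEK293 cells expressing hDAT or hSERT, grown to 80% confluence, lysed in 2 mM HEPES/1 mM EDTA, spun and resuspended in 0.32 M sucrose. About 10–15 µg protein preincubated 10 min with compound in Krebs-HEPES pH 7.4 (0.1% DMSO final). Filtered on GF/C. Non-specific binding: 5 µM mazindol (DAT) or 5 µM imipramine (SERT). Duplicates, 2–3 experiments, IC50 converted to Ki by Cheng-Prusoff.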

[2] = biological target: T1, Sodium-dependent dopamine transporter; test: Inhibition of [3H] dopamine uptake into human DAT expressed in HEK293 cells; assay type: functional, cell-based
Method in brief: (§2)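 Confluent HEK293 cells expressing hDAT or hSERT, scraped into Krebs-HEPES. Preincubated 10 min at 25°C with compound (0.1% DMSO final). Uptake started with [3H]dopamine or [3H]serotonin (20 nM final) and stopped after 10 min by filtration on PEI-soaked GF/C filters. Non-specific uptake: 5 µM mazindol (DAT) or 5 µM imipramine (SERT). IC50 from triplicate 6-concentration curves, 2–3 independent determinations.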

[3] = biological target: T2, Sodium-dependent serotonin transporter (Homo sapiens, UniProt P31645); test: Displacement of [125I]RTI-55 from human SERT expressed in HEK293 cells; assay type: cell-based; method in brief: as §1
[4] = biological target: T2, Sodium-dependent serotonin transporter; test: Inhibition of [3H] serotonin uptake into human SERT expressed in HEK293 cells; assay type: functional, cell-based; method in brief: as §2
[5] = biological target: T3, Sodium-dependent noradrenaline transporter (Homo sapiens, UniProt P23975); test: Displacement of [125I]RTI-55 from human NET expressed in HEK293 cells; assay type: cell-based
[6] = biological target: T3, Sodium-dependent noradrenaline transporter; test: Inhibition of [3H] norepinephrine uptake into human NET expressed in HEK293 cells; assay type: functional, cell-based
[7] = biological target: T4, 5-hydroxytryptamine receptor 1A (Homo sapiens, UniProt P08908); test: Inhibitory activity against 5HT1A
T4 sequence (P08908 whole entry): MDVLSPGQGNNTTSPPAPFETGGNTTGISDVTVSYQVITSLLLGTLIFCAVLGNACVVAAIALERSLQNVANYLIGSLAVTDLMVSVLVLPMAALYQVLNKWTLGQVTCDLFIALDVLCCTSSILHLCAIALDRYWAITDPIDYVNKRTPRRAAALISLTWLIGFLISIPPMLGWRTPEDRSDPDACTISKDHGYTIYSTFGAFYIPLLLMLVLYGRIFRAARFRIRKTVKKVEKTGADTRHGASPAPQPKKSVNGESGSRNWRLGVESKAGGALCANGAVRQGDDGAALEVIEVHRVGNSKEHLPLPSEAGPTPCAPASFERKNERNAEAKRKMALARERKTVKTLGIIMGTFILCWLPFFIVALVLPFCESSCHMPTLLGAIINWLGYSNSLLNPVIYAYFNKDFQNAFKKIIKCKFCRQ

[8] = biological target: 5-hydroxytryptamine receptor 1B (Homo sapiens, UniProt P28222); test: Inhibitory activity against 5HT1B
[9] = biological target: T5, 5-hydroxytryptamine receptor 2C (Homo sapiens, UniProt P28335); test: Inhibitory activity against 5HT1C
T5 sequence (P28335 whole entry): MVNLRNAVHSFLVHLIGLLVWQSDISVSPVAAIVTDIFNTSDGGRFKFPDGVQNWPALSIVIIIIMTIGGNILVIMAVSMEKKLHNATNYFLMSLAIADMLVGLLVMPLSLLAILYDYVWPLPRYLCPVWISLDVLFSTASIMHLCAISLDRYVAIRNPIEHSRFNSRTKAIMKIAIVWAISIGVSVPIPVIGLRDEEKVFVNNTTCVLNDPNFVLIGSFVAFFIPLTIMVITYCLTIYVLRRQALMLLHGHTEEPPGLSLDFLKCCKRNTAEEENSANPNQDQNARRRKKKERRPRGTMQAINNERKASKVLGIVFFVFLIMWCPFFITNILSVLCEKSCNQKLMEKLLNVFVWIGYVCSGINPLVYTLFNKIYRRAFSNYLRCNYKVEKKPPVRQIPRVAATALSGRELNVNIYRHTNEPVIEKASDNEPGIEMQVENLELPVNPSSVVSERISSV

[10] = biological target: D(1A) dopamine receptor (Homo sapiens, UniProt P21728); test: Inhibitory activity against dopamine D1
[11] = biological target: D(2) dopamine receptor (Homo sapiens, UniProt P14416); test: Inhibitory activity against dopamine D2
[12] = biological target: D(3) dopamine receptor (Homo sapiens, UniProt P35462); test: Inhibitory activity against dopamine D3
Sequence of D(3) dopamine receptor (P35462 whole entry): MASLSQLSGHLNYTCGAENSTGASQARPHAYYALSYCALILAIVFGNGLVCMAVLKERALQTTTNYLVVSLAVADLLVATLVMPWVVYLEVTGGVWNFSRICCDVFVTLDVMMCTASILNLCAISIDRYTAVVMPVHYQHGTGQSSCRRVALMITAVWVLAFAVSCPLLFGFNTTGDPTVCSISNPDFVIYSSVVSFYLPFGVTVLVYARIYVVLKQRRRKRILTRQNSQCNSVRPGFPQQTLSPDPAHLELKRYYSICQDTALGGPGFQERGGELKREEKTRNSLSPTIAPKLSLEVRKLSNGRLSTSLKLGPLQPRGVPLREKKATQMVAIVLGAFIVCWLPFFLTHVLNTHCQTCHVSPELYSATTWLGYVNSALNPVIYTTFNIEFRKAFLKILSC

Sequence of D(1A) dopamine receptor (P21728 whole entry): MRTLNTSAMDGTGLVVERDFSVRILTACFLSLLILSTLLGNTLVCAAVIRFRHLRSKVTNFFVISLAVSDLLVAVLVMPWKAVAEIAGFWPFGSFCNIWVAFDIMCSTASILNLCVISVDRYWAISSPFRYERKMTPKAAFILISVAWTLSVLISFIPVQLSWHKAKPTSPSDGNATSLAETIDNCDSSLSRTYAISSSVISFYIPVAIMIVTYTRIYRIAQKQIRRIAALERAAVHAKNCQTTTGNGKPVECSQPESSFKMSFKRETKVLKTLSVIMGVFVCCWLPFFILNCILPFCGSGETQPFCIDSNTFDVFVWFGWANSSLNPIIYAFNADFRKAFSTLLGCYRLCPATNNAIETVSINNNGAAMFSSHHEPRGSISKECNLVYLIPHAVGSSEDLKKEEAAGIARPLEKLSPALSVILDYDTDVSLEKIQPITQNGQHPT
T3 sequence (P23975 whole entry): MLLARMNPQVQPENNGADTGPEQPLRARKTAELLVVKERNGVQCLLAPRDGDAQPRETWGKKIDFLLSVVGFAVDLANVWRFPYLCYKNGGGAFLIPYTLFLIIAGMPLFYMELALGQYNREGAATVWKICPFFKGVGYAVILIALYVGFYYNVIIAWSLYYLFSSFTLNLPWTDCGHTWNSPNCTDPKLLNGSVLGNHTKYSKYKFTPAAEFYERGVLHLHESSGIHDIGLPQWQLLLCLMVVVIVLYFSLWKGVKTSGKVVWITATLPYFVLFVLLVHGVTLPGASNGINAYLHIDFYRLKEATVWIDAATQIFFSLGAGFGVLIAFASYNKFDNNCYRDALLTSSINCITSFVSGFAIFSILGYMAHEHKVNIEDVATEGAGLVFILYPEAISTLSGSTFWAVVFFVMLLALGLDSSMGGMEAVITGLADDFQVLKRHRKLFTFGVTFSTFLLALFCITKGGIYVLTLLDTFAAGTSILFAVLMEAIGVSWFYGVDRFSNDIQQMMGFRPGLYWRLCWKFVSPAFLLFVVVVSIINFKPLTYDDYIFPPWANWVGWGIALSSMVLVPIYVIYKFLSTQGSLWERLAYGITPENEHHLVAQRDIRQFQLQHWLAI
Sequence of D(2) dopamine receptor (P14416 whole entry): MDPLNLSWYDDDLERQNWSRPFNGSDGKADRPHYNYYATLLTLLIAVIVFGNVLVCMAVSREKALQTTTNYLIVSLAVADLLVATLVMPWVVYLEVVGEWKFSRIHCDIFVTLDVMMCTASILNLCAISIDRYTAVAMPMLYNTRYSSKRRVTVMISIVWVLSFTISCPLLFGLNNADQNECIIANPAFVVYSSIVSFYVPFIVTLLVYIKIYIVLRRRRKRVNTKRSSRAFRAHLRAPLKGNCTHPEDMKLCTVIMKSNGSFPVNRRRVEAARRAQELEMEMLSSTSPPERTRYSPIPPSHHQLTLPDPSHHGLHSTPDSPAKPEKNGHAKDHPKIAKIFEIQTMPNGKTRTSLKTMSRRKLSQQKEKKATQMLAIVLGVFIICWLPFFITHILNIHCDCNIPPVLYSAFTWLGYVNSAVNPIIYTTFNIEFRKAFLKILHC
Sequence of 5-hydroxytryptamine receptor 1B (P28222 whole entry): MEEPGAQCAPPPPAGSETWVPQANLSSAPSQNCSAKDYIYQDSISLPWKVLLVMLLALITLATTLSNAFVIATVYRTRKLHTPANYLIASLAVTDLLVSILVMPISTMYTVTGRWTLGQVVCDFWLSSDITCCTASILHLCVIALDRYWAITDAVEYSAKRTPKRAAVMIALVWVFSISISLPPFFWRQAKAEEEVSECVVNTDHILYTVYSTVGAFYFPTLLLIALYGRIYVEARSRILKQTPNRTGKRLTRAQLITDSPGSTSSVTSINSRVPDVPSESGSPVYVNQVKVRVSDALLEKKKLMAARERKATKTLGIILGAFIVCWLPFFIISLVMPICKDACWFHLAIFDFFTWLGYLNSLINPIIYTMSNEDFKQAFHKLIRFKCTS
T2 sequence (P31645 whole entry): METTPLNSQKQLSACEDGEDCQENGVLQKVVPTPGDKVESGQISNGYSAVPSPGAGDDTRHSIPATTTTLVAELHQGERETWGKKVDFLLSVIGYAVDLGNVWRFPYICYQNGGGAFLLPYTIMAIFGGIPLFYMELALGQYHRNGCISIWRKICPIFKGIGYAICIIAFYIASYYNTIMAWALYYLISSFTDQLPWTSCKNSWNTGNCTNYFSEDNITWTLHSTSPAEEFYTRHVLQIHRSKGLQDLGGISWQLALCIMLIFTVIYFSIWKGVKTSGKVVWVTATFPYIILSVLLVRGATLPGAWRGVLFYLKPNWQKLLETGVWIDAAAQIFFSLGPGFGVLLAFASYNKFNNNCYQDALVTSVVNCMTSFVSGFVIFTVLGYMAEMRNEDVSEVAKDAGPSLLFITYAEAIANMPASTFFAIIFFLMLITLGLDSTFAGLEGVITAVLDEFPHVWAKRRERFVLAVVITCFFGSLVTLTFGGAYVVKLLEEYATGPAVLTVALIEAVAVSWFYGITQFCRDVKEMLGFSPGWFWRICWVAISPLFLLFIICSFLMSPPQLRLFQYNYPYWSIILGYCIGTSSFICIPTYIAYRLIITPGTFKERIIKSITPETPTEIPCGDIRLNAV
T1 sequence (Q01959 whole entry): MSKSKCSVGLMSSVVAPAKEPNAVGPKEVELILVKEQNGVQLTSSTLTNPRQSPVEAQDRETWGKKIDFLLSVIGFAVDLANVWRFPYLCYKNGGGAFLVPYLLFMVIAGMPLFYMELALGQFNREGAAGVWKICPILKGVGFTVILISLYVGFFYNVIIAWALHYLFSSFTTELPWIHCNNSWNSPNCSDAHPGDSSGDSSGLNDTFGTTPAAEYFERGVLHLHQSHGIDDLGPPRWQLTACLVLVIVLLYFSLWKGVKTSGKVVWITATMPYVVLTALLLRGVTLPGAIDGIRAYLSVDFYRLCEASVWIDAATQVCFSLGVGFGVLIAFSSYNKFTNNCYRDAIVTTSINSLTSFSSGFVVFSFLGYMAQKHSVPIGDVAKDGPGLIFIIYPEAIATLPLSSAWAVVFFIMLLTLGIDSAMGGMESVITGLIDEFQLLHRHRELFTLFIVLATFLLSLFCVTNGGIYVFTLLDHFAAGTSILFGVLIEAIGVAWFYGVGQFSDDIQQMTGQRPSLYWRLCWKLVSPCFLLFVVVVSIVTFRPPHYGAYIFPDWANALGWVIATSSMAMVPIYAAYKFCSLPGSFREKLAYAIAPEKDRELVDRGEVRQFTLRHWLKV

SMILES | Ki [1] | IC50 [2] | Ki [3] | IC50 [4] | Ki [5] | IC50 [6] | IC50 [7] | IC50 [8] | IC50 [9] | IC50 [10] | IC50 [11] | IC50 [12]
CC#Cc1ccc(C(=O)C(CCC)N2CCCC2)cc1 (stereo unspecified) | 0.061 µM | 0.0118 µM | 6.7 µM | 3.3 µM | 0.0698 µM | 0.0193 µM | – | – | – | – | – | –
CCCC(C(=O)c1cccc(C)c1)N1CCCC1 (stereo unspecified) | 0.051 µM | 0.0629 µM | 5.9 µM | – | 0.216 µM | 0.0094 µM | > 10 µM | > 10 µM | > 10 µM | > 10 µM | > 10 µM | > 10 µM
CCC(C(=O)c1ccc(Cl)c(Cl)c1)N1CCCC1 (stereo unspecified) | – | – | 0.81 µM | 0.441 µM | 0.262 µM | 0.0185 µM | – | – | – | – | – | –
CCCC(C(=O)c1cccc(I)c1)N1CCCC1 (stereo unspecified) | 0.109 µM | 0.052 µM | 1.4 µM | 1.07 µM | 0.67 µM | 0.081 µM | – | – | – | – | – | –
CCCC(C(=O)c1ccc(OC)c(OC)c1)N1CCCC1 (stereo unspecified) | > 10 µM | – | 7.46 µM | 1.54 µM | > 10 µM | – | – | – | – | – | – | –
CCCCNC(CCC)C(=O)c1ccc(Cl)c(Cl)c1 (stereo unspecified) | 0.52 µM | 1.19 µM | 5.08 µM | > 10 µM | 4.2 µM | 2.52 µM | – | – | – | – | – | –
CCCC(C(=O)c1ccc(-c2cccs2)cc1)N1CCCC1 (stereo unspecified) | 0.46 µM | 0.539 µM | 3.32 µM | 1.96 µM | 0.37 µM | 0.263 µM | > 10 µM | > 10 µM | > 10 µM | > 10 µM | > 10 µM | > 10 µM
CCCC(C(=O)c1ccc(OC)cc1)N1CCCC1 (stereo unspecified) | 0.329 µM | 0.283 µM | 4.08 µM | 2.43 µM | 2.6 µM | 0.235 µM | > 10 µM | > 10 µM | > 10 µM | > 10 µM | > 10 µM | > 10 µM
CCCC(C(=O)c1ccc(-c2cccn2C)cc1)N1CCCC1 (stereo unspecified) | 3.85 µM | 5.4 µM | > 10 µM | – | > 10 µM | – | – | – | – | – | – | –
C=CCC(C(=O)c1ccc(Cl)c(Cl)c1)N1CCCC1 (stereo unspecified) | 0.0399 µM | 0.0183 µM | 1.06 µM | 0.44 µM | 0.509 µM | 0.0249 µM | – | – | – | – | – | –
CCC[C@@H](C(=O)c1ccc(C)cc1)N1CCCC1 | 0.0181 µM | 0.0163 µM | 2.22 µM | 1.07 µM | 0.109 µM | 0.0113 µM | > 10 µM | > 10 µM | > 10 µM | > 10 µM | > 10 µM | > 10 µM
CCC(CC(=O)c1ccc(Cl)c(Cl)c1)N1CCCC1 (stereo unspecified) | 8.44 µM | > 10 µM | 3.9 µM | 1.78 µM | > 10 µM | – | > 10 µM | > 10 µM | > 10 µM | > 10 µM | > 10 µM | > 10 µM
CCCC(C(=O)c1ccc(F)cc1)N1CCCC1 (stereo unspecified) | 0.082 µM | 0.185 µM | > 10 µM | – | 0.83 µM | 0.171 µM | – | – | – | – | – | –
CCCC(CN1CCCC1)C(=O)c1ccc(C)cc1 (stereo unspecified) | > 10 µM | – | 4.1 µM | 4.8 µM | > 10 µM | – | – | – | – | – | – | –
Cc1ccc(C(=O)C(CC(C)C)N2CCCC2)cc1 (stereo unspecified) | 0.0137 µM | 0.0059 µM | 2.87 µM | 2.04 µM | 0.259 µM | 0.018 µM | – | – | – | – | – | –
CCCC(C(=O)c1ccc(C#N)cc1)N1CCCC1 (stereo unspecified) | 5.9 µM | 1 µM | > 10 µM | – | > 10 µM | – | – | – | – | – | – | –
CCCC(C(=O)c1ccc(NC(C)=O)cc1)N1CCCC1 (stereo unspecified) | 0.0302 µM | 0.0679 µM | > 10 µM | – | 4 µM | 0.317 µM | > 10 µM | > 10 µM | > 10 µM | > 10 µM | > 10 µM | > 10 µM
CCCC(CN1CCCC1)C(=O)c1ccc(Cl)c(Cl)c1 (stereo unspecified) | 1.53 µM | 2.9 µM | 0.63 µM | 0.71 µM | > 10 µM | – | – | – | – | – | – | –

SMILES | Ki [1] | IC50 [2] | Ki [3] | IC50 [4] | Ki [5] | IC50 [6] | IC50 [7] | IC50 [8] | IC50 [9] | IC50 [10] | IC50 [11] | IC50 [12]
CCCC(C(=O)c1ccc(I)cc1)N1CCCC1 (stereo unspecified) | 0.0814 µM | 0.032 µM | 0.301 µM | 0.197 µM | 0.31 µM | 0.0465 µM | – | – | – | – | – | –
CCCC(C(=O)c1ccc(Cl)c(Cl)c1)N1CCCC1 (stereo unspecified) | 0.0115 µM | 0.043 µM | 0.199 µM | 0.6 µM | 0.0378 µM | 0.021 µM | – | – | – | – | – | –
CCCC(C(=O)c1ccc(O)c(O)c1)N1CCCC1 (stereo unspecified) | 0.084 µM | 0.042 µM | > 10 µM | – | 0.219 µM | 0.0076 µM | – | – | – | – | – | –
CCCC(C(=O)c1ccc(-c2ccco2)cc1)N1CCCC1 (stereo unspecified) | 0.105 µM | 0.122 µM | 3.33 µM | 2.18 µM | 0.095 µM | 0.093 µM | – | – | – | – | – | –
CCC[C@H](C(=O)c1ccc(C)cc1)N1CCCC1 | – | 1.79 µM | > 10 µM | – | > 10 µM | – | – | – | – | – | – | –
CCCC(C(=O)c1ccc(C)cc1)N1CCCC1 (stereo unspecified) [PYROVALERONE] | 0.0214 µM | 0.052 µM | 3.77 µM | 2.78 µM | 0.195 µM | 0.0283 µM | – | – | – | – | – | –
CCCC(C(=O)c1ccc(O)cc1)N1CCCC1 (stereo unspecified) | 0.125 µM | 0.0497 µM | > 10 µM | – | 1.29 µM | 0.0867 µM | > 10 µM | > 10 µM | > 10 µM | > 10 µM | > 10 µM | > 10 µM
CCCC(C(=O)c1ccc(CO)cc1)N1CCCC1 (stereo unspecified) | 0.0487 µM | 0.0443 µM | > 10 µM | – | 0.15 µM | 0.0124 µM | – | – | – | – | – | –
CCCC(C(=O)c1ccc(Cl)c(Cl)c1)N1CCCCC1 (stereo unspecified) | 0.144 µM | 0.666 µM | 2.46 µM | > 10 µM | 2.35 µM | 0.8 µM | – | – | – | – | – | –
CCCC(C(=O)c1ccc(C(=O)OC)cc1)N1CCCC1 (stereo unspecified) | 0.36 µM | 0.154 µM | 3.65 µM | 2.35 µM | 1.14 µM | – | – | – | – | – | – | –
C#CCC(C(=O)c1ccc(C)cc1)N1CCCC1 (stereo unspecified) | 2.31 µM | 0.231 µM | > 10 µM | – | 4.1 µM | 0.35 µM | – | – | – | – | – | –
CCCC(C(O)c1ccc(C)cc1)N1CCCC1 (mixture of isomers) | > 10 µM | – | > 10 µM | – | > 10 µM | – | – | – | – | – | – | –
C=CCC(C(=O)c1ccc(C)cc1)N1CCCC1 (stereo unspecified) | 0.0905 µM | 0.055 µM | > 10 µM | – | 1.4 µM | 0.088 µM | – | – | – | – | – | –
CCCC(C(=O)c1ccc([N+](=O)[O-])cc1)N1CCCC1 (stereo unspecified) | 0.266 µM | 1.11 µM | 2.46 µM | 1.11 µM | 2.69 µM | 0.531 µM | – | – | – | – | – | –
CCC(CC(=O)c1ccc(C)cc1)N1CCCC1 (stereo unspecified) | > 10 µM | – | > 10 µM | – | > 10 µM | – | > 10 µM | > 10 µM | > 10 µM | > 10 µM | > 10 µM | > 10 µM
CCCC(C(=O)c1ccc(C(F)(F)F)cc1)N1CCCC1 (stereo unspecified) | > 10 µM | – | 0.959 µM | 1.03 µM | > 10 µM | – | > 10 µM | > 10 µM | > 10 µM | > 10 µM | > 10 µM | > 10 µM
CCCC(C(=O)c1ccccc1)N1CCCC1 (stereo unspecified) | 0.0337 µM | 0.0523 µM | > 10 µM | – | 0.199 µM | 0.056 µM | – | – | – | – | – | –
